# According to PubChem BioAssay:
# Unmarked numbers belong to inactive results. Inconclusive results are not listed. Activity calls are given as the source filed them.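 The calls were made as follows, unless noted: active = growth inhibition above 25% in both replicates, a cutoff set 3 SD above the mean; inconclusive = above 25% in only one replicate; inactive = the rest.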
# Experiments:
# [1] = S. cerevisiae growth inhibition in permissive medium (OD615), pilot counter-assay for S. cerevisiae lifespan shortening project, permissive growth control (AID 705); conditions: OD615, 24 h, at 10 µM, hits give high values
# Procedure, shortened: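 Material: engineered DeaD yeast; compound dosing: one dose 10 µM, DMSO 0.25% final; measure: yeast growth inhibition indicated by reduced 24 h OD615; detection: OD615 turbidity read; incubation: cells pre-grown 4 h, then 24 h compound exposure, 30 °C humidified; medium: permissive synthetic complete medium with raffinose and galactose carbon sources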
# [2] = S. cerevisiae growth inhibition in restrictive medium, OD615, pilot screen, restrictive growth control, yeast lifespan reduction project (AID 706;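 active = growth inhibition above a set limit, 3 SD over mean compound inhibition, in both replicates, cut at about 43% in these data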;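 also: modified DeaD lifespan yeast strain shifted to restrictive glucose medium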); conditions: OD615, 48 h, at 10 µM, hits give high values
# Procedure, shortened: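 material = engineered S. cerevisiae DeaD strain | medium = glucose-based CSMM-D restrictive medium | times = 4 h pre-incubation, 48 h exposure at 30 °C | technique = OD615 absorbance reading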
# [3] = doxorubicin toxicity protection in MRP-1 cells – H69AR cells, CellTiter-Glo, duplicate, MRP-1 activator project, pilot screen (AID 807;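 active = viability increase at or above a cutoff of the median across tested compounds plus 3 SD, cut at about 8.5% in these data, passing the limit was not always enough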;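 also: compound pretreatment 18-22 h then 72 h combined with doxorubicin; 0% = doxorubicin alone and 100% = vehicle without doxorubicin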); conditions: H69AR viability with doxorubicin, CellTiter-Glo luminescence; at 10 µM; hits give high values
# [4] = viability of HCT116 without oncogenic beta-catenin – human colon tumor cells, pilot screen (AID 823;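 active = cell viability at or below a set limit in both duplicate runs, the limit being the all-compound median minus 4 SD, cut at about 23% in these data, passing the limit was not always enough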;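 also: 0% = wells killed by 20 µM Hyamine and 100% = untreated DMSO cell wells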); conditions: HCT116 beta-catenin knockout viability, CellTiter-Glo, 60 h; at 10 µM; hits give low values
# [5] = viability of PTEN-null HCT116 cells – cell-based, HCT116 clonal line, CellTiter-Glo, pilot screen (AID 824;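 active = viability at or below 27.92% in each of two runs, the all-compound median minus 4 SD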;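 also: 0% = 20 µM Hyamine control and 100% = vehicle cell control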); conditions: HCT116 PTEN-deleted viability, 60 h, at 10 µM, hits give low values
# [6] = RAM pathway blockade in budding yeast – dse1pr::URA3 reporter, 5-FOA selection, pilot screen (AID 869;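 active = inhibition over a set limit, the all-compound mean plus 3 SD, in both replicate runs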;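 also: 0% = DMSO wells with no growth and 100% = 10 µM 1-NA-PP1 with full growth; RAM network block rescues cells from 5-FOA so hits raise OD615 growth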); conditions: S. cerevisiae dse1pr::URA3 5-FOA growth, OD615, 2 d; at 10 µM; hits give high values; strain carries analog-sensitive mutant Cbk1 kinase
# [7] = RAM signaling pathway blockade in yeast – S. cerevisiae, Pdr1DBD-CYC8 efflux-inhibited sensitized strain, primary screen (AID 1298;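 active = RAM network inhibition above 8.4% in each of two replicates, 3 SD over the compound average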;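 also: 0% = DMSO untreated cells without growth and 100% = 10 µM 1-NA-PP1 full growth; higher means more yeast growth rescued from 5-FOA killing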); conditions: S. cerevisiae cbk1-as DSE1-URA3 strain, 5-FOA growth OD615, 2 d; at 50 µM; hits give high values
SMILES,growth inhibition [1],growth inhibition [2],viability increase [3],viability [4],viability [5],inhibition [6],RAM network inhibition [7]
O=C(O)c1ccc(Cl)c2c1C1C=CCC1C(c1ccccn1)N2 (configuration not stated),-7.86%,8.06%,-2.57%,98.3%,94.6%,2.31%,1.25%
CCCCCCn1c(SCCOC)nc2c1c(=O)[nH]c(=O)n2C,-2.79%,-3.65%,-0.71%,90.2%,85%,1.88%,9.09%
COc1ccc(N2CCN(C(=O)c3ccc4nc(N5CCCCC5)sc4c3)CC2)cc1,9.87%,6.32%,0.49%,101%,87%,2.52%,6.15%
COCCCNC(=O)c1cc2c(-c3ccc(Cl)cc3)nn(C)c2s1,-0.14%,1.75%,-6.69%,82.9%,84.5%,3.08%,3.67%
CCCNS(=O)(=O)c1cccc2cccnc12,-6.87%,6.17%,-1.58%,101%,96.5%,1.89%,0.72%
C=CCN1C(=O)c2oc3ccccc3c(=O)c2C1c1ccc(O)c(OC)c1 (configuration not stated),3.61%,3.18%,-2.61%,101%,95.4%,2.72%,5.67%
Cn1c(Cn2c(=O)sc3ccccc32)nnc1SCC(=O)N1CCCC1,-7.01%,-4.62%,0.61%,97%,99.3%,1.95%,6.71%
Cc1oc(-c2cccc(Cl)c2)nc1CN1CCC(C(=O)NCCCN2CCCC2=O)CC1,-1.65%,-10.2%,-3.95%,85.8%,93.5%,0.59%,2.35%
COc1ccc(C(=O)CCC(=O)O)cc1,-6.25%,0.095%,-0.14%,98.1%,96.7%,2.16%,-2.03%
O=C1CC(Nc2ccc(N3CCOCC3)cc2)C(=O)N1c1cccc(C(F)(F)F)c1 (configuration not stated),4.95%,-14.4%,-2.76%,110%,98.2%,0.74%,5.28%
COCCOC(=O)c1[nH]c2c(c1C)C(=O)CC(c1cc(OC)ccc1OC)C2 (configuration not stated),-16.8%,-12.3%,-6.01%,38.6%,34.5%,2.09%,9.43%
CC1CCN(CC(=O)N2c3ccccc3CCc3ccccc32)CC1,-14.5%,-19.2%,-1.57%,87.5%,90%,4.08%,4.24%
COc1ccc(NC(=O)c2c(-c3ccccc3)noc2C)c(OC)c1,-16%,-30.3%,-1.79%,97.4%,92.6%,0.895%,3.75%
CC1C(=O)CC(c2ccccc2)N(C)C1c1ccccc1 (configuration not stated),-16%,-18%,-4.71%,82.8%,84.1%,2.57%,8%
O=C(Nc1ccc(Cl)c(Cl)c1)c1ccncc1,-19.8%,-34.8%,-1.27%,101%,90.6%,0.83%,2.47%
CCC(C)(C(=O)NC1CCCCC1)N(Cc1ccco1)C(=O)CC1NC(=O)NC1=O (configuration not stated),-7.46%,-7.12%,-3.95%,97%,94.9%,1.58%,1.8%
COc1ccc(C2C(C(=O)NCc3cccnc3)c3ccccc3C(=O)N2C)cc1OC (configuration not stated),-16.2%,-13.9%,-0.88%,101%,96.6%,1.71%,-0.99%
CCn1c(SCC(=O)N2CCOCC2)nc(O)cc1=O,-6.62%,-12.7%,-0.84%,105%,103%,2.59%,1.54%

SMILES,growth inhibition [1],growth inhibition [2],viability increase [3],viability [4],viability [5],inhibition [6],RAM network inhibition [7]
C=CCOc1ccc(/C=C/C(C)=N\O)cc1,3.48%,7.77%,-3.27%,93.2%,96.3%,1.11%,9.15%
Cc1cc(C)cc(N(CC(=O)NCC2CCCO2)S(=O)(=O)c2c(C)noc2C)c1 (configuration not stated),-12.5%,-8.86%,-1.25%,102%,90.5%,2.89%,1.84%
Cc1cccc(-n2ncc3c(NC(C)C)ncnc32)c1,5.47%,3.18%,-0.3%,101%,84.3%,0.87%,-0.57%
Cn1c(NC(=O)c2ccccc2F)cc(=O)n(C)c1=O,-0.14%,-2.47%,0.23%,101%,106%,0.595%,-1.63%
COc1ccccc1OCc1nc(C#N)c(N2CC(C)CC(C)C2)o1 (configuration not stated),-10.7%,-24.8%,-2.5%,71.7%,72.9%,1.48%,9.85%
O=C1CC(c2cccnc2)c2cc3c(cc2N1)OCCO3 (configuration not stated),2.41%,-0.935%,-2.86%,91.5%,91.9%,2.35%,2.43%
CCNc1ccc(C(=O)OCC)cc1NC(=O)c1cccc(N(C)C)c1,-8.58%,2.37%,-5.51%,18.4% (active),19.1% (active),0.385%,2.72%
O=C(O)c1ccc(NS(=O)(=O)c2cc(Cl)ccc2Cl)cc1,-13.7%,-25.1%,-2.13%,97.8%,95.3%,1.72%,4.43%
CCCCOC(=O)Cc1c(O)c2ccccc2[nH]c1=O,10.9%,12.5%,-1.82%,102%,93.2%,1.82%,-0.98%
COc1ccc(C2C(C(=O)N3CCN(c4ccccc4)CC3)c3ccccc3C(=O)N2C)cc1OC (configuration not stated),-8.36%,-14.2%,-1.19%,97.1%,99.3%,1.28%,0.53%
O=C(NCCN1CCOCC1)c1ccc2c(c1)N(Cc1ccccc1)CCS2,-1.33%,-3.97%,-2.25%,93.2%,94.5%,1.02%,6.44%
Cc1ccc(C(=O)Nc2ccccc2NC(=O)c2ccc(C)o2)o1,-1.73%,8.06%,-3.39%,93.2%,91.6%,1.41%,3.58%
O=C(NCC1CCCO1)c1ccc(CS(=O)(=O)c2ccc(Br)cc2)o1 (configuration not stated),-9.31%,-13.1%,-1.53%,97.8%,97.9%,1.06%,2.45%
Cc1ccc2oc(=O)c3cnn(CC(=O)NCCN4CCOCC4)c3c2c1,-5.79%,-12%,-0.17%,103%,97.7%,1.15%,5.06%
Cc1c(N=C/C=C/c2ccccc2)cnn1C,-8.46%,-12.3%,-5.08%,91.7%,90.5%,1.85%,3.36%
COC(=O)c1ccc(N=c2sc(C(=O)OC)cc(=O)n2C)cc1,-4.13%,-3.27%,-5.93%,71.2%,62.5%,0.495%,3.85%
COc1ccc(C2(C(=O)NCCCN(C)C)CCOCC2)cc1,-19.3%,-23.9%,-0.22%,98.3%,100%,1.26%,1.69%
CCC(=O)Nc1sc2c(c1C(N)=O)CCN(C(C)=O)C2,-12.9%,-19.6%,-0.72%,103%,105%,1.94%,3.29%
